In ChEMBL document CHEMBL4017535 (J Med Chem, 2017):

Legend:
[1] = Plasma clearance in iv dosed monkey; assay type: ADME, organism-based, Macaca mulatta; conditions: rhesus monkey
[2] = Plasma clearance in iv dosed human; assay type: ADME, organism-based
[3] = test system: Mus musculus; assay: Unbound AUC in mouse at 10 mg/kg, po; assay type: ADME, organism-based; conditions: in vivo
In short: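 Mouse PK: 3 mg/kg IV and 10 mg/kg PO. Clearance is expressed unbound, Cl_p,u in L/hr/kg. AUC is unbound, in µM*hr. FaFg is computed as F/(1-Clp/Qh), with mouse liver blood flow Qh 5.2 L/hr/kg. Unbound plasma fraction was measured separately.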

[4] = biological target: Bromodomain-containing protein 8 (Homo sapiens, UniProt Q9H0E9); assay: Binding affinity to human BRD8 (1) (S700 to F854 residues) expressed in mammalian expression system by BROMOscan assay
[5] = Apparent oral plasma clearance in human at 1 mg; assay type: ADME
In short: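 Clinical PK in subjects with cancer after a single 1 mg oral dose, n = 3. Apparent clearance was reported as PO CLp/F in L/hr.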

[6] = biological target: Chromatin remodeling regulator CECR2 (Homo sapiens, UniProt Q9BXF3); assay: Binding affinity to human CECR2 (P423 to D543 residues) expressed in bacterial expression system by BROMOscan assay
[7] = Intrinsic clearance in mouse liver microsomes; assay type: ADME, microsome; conditions: read-out: CLH (converted)
[8] = biological target: Bromodomain and WD repeat-containing protein 1 (Homo sapiens, UniProt Q9NSI6); assay: Binding affinity to human WDR9(2) (A1310 to E1430 residues) expressed in bacterial expression system by BROMOscan assay
[9] = biological target: Adenosine receptor A1 (Homo sapiens) (UniProt P30542); assay: Displacement of [3H]-DPCPX from recombinant human adenosine A1 receptor expressed in CHO cells at 10 uM; assay type: cell-based
[10] = biological target: Bromodomain-containing protein 7 (Homo sapiens, UniProt Q9NPI1); assay: Binding affinity to human BRD7 (L125 to R254 residues) expressed in mammalian expression system by BROMOscan assay
[11] = Fraction unbound in mouse plasma at 1 uM after 4 hrs by LC-MS/MS method; assay type: ADME, cell-free
[12] = Half life in po dosed dog; assay type: ADME, organism-based, Canis lupus familiaris; conditions: in vivo
[13] = Intrinsic clearance in mouse hepatocytes; assay type: ADME, cell-based, Hepatocyte; conditions: read-out: CLH (converted)
[14] = biological target: T1, Bromodomain-containing protein 4 (Homo sapiens, UniProt O60885); assay: Binding affinity to N-terminal His6-tagged human BRD4 BD1 to BD2 (K57 to K550 residues) by isothermal titration calorimetry
[15] = Plasma clearance in mouse at 3 mg/kg, iv; assay type: ADME, organism-based
[16] = test system: Rattus norvegicus; assay: Oral absorption in rat at 1 mg/kg; assay type: ADME, organism-based; conditions: in vivo
In short: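 Oral absorption is expressed as FaFg, calculated as F/(1-Clp/Qh). Liver blood flow (Qh) was 5.2 L/hr/kg for mouse and 3.8 L/hr/kg for rat. Mouse dosing was 3 mg/kg IV and 10 mg/kg PO; rat dosing was 1 mg/kg IV and PO.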

[17] = test system: Liver; assay: Unbound intrinsic clearance in mouse liver microsomes; assay type: ADME, microsome
In short: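 Liver microsome stability is expressed as unbound intrinsic clearance, Cl_int,u, in L/hr/kg. Dextromethorphan served as the in-house low-clearance reference control and verapamil as the high-clearance reference control.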

[18] = Intrinsic clearance in human liver microsomes at 10 uM preincubated for 5 mins followed by NADPH addition measured after 60 mins by HPLC-UV-MS analysis; assay type: ADME, microsome; conditions: read-out: CLH
[19] = biological target: Protein polybromo-1 (Homo sapiens, UniProt Q86U86); assay: Binding affinity to human PBRM1 bromodamian-5 (S645 to D766 residues) expressed in bacterial expression system by BROMOscan assay
[20] = Half life in po dosed monkey; assay type: ADME, organism-based, Macaca mulatta; conditions: rhesus monkey, in vivo
[21] = Intrinsic clearance in dog liver microsomes; assay type: ADME, Canis lupus familiaris, microsome; conditions: read-out: CLH (converted)
[22] = biological target: Histone acetyltransferase p300 (Homo sapiens, UniProt Q09472); assay: Binding affinity to human EP300 (A1040 to G1161 residues) expressed in bacterial expression system by BROMOscan assay
[23] = biological target: Bromodomain and PHD finger-containing protein 3 (Homo sapiens, UniProt Q9ULD4); assay: Binding affinity to human BRPF3 (E588 to G701 residues) expressed in bacterial expression system by BROMOscan assay
[24] = test system: MX1; assay: Antiproliferative activity against human MX1 cells after 72 hrs by Cell Titer Glo assay; assay type: functional, cell-based; conditions: MX1, 72 h
[25] = biological target: Bromodomain adjacent to zinc finger domain protein 2B (Homo sapiens, UniProt Q9UIF8); assay: Binding affinity to human BAZ2B (S2054 to S2168 residues) expressed in bacterial expression system by BROMOscan assay
[26] = Intrinsic clearance in rat liver microsomes at 10 uM preincubated for 5 mins followed by NADPH addition measured after 60 mins by HPLC-UV-MS analysis; assay type: ADME, microsome; conditions: read-out: CLH (converted)
[27] = biological target: E3 ubiquitin-protein ligase TRIM33 (Homo sapiens, UniProt Q9UPN9); assay: Binding affinity to human TRIM33 (PHD, Bromo) (D882 to A1087 residues) expressed in bacterial expression system by BROMOscan assay
[28] = biological target: Bromodomain testis-specific protein (Homo sapiens, UniProt Q58F21); assay: Binding affinity to BRDT BD1 to BD2 (N21 to P380 residues) (unknown origin)
[29] = Oral bioavailability in dog; assay type: ADME, organism-based, Canis lupus familiaris; conditions: in vivo
[30] = Intrinsic clearance in rat hepatocytes; assay type: ADME, cell-based, Hepatocyte; conditions: read-out: CLH (converted)
[31] = Half life in mouse at 10 mg/kg, po; assay type: ADME, organism-based; conditions: in vivo
[32] = Permeability in MDCK cells; assay type: ADME, cell-based, Canis lupus familiaris; conditions: dog, read-out: permeability
[33] = biological target: T1, Bromodomain-containing protein 4; assay: Inhibition of BRD4 in human H1299 cells assessed as decrease in HPV LCR-E2-EP400-mediated transcriptional repression after 24 hrs by Bright-Glo luciferase reporter gene assay; assay type: cell-based
[34] = Intrinsic clearance in dog hepatocytes; assay type: ADME, cell-based, Canis lupus familiaris, Hepatocyte; conditions: read-out: CLH (converted)
[35] = biological target: Adenosine receptor A2b (Homo sapiens, UniProt P29275); assay: Antagonist activity at adenosine A2B receptor (unknown origin)
[36] = test system: Rattus norvegicus; assay: Unbound AUC in rat at 1 mg/kg, po; conditions: in vivo
[37] = test system: Rattus norvegicus; assay: Plasma unbound clearance in rat at 1 mg/kg, iv; assay type: ADME, organism-based; conditions: in vivo
In short: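 In rats, 1 mg/kg was given by both IV and PO routes. IV clearance is unbound (Cl_p,u, L/hr/kg). FaFg is taken as F/(1-Clp/Qh), using rat Qh 3.8 L/hr/kg. Unbound plasma fraction was determined in rat plasma.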

[38] = Oral bioavailability in monkey; assay type: ADME, organism-based, Macaca mulatta; conditions: rhesus monkey, in vivo

Chain of Adenosine receptor A1 (Homo sapiens) (P30542 whole entry, the tested form may be a part): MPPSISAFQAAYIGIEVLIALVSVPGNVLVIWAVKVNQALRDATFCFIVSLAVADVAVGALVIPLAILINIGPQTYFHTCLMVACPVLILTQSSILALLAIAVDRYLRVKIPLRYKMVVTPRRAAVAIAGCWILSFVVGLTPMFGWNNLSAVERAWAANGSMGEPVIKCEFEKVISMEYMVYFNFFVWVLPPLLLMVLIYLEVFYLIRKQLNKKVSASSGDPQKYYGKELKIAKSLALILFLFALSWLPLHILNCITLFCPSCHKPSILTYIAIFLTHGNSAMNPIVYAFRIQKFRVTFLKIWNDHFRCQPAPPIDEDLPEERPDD
Chain of Protein polybromo-1 (Q86U86 whole entry, the tested form may be a part): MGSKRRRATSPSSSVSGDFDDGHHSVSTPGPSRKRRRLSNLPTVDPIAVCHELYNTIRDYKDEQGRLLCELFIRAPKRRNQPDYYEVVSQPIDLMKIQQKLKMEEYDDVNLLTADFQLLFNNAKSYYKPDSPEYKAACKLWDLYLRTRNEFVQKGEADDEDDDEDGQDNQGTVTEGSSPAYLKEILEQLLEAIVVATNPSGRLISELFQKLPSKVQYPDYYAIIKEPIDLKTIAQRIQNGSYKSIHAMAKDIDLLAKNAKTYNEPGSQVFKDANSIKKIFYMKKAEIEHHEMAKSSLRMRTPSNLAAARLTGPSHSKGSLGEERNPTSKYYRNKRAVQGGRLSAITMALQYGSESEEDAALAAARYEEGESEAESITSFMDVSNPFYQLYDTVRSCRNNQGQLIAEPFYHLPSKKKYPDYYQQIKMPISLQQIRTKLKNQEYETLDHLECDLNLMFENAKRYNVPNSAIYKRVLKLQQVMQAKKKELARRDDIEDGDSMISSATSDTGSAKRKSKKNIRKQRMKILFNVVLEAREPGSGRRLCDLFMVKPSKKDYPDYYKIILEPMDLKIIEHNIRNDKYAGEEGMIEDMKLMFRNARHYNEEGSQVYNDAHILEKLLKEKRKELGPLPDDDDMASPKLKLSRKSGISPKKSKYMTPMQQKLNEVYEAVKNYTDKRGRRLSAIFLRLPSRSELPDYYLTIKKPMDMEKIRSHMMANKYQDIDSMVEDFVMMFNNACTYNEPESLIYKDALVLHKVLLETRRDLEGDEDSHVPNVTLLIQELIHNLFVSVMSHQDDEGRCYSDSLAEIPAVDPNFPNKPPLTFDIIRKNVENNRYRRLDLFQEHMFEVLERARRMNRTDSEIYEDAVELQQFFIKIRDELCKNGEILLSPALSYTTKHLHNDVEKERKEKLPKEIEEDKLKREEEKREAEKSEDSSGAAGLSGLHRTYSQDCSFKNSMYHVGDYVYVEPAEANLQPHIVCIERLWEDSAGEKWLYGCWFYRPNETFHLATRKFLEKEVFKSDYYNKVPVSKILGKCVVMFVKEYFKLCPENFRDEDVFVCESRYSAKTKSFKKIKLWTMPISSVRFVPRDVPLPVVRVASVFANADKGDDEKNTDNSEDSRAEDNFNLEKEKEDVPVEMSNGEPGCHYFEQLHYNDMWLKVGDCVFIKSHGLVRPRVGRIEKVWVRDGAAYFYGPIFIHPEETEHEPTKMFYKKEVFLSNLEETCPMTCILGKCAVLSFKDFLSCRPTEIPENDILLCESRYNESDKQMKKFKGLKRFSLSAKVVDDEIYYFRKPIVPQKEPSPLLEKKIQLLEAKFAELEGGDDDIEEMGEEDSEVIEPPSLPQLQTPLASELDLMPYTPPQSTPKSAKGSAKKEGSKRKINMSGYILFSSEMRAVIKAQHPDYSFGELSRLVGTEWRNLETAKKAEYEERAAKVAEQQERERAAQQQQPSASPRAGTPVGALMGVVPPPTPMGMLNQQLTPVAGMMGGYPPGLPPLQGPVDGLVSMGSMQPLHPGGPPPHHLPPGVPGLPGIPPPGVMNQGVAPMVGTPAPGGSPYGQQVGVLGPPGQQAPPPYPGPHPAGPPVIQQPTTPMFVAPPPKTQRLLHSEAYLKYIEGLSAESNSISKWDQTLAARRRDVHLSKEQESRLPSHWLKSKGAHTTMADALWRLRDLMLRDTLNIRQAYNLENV
Chain of Bromodomain and WD repeat-containing protein 1 (Q9NSI6 whole entry, the tested form may be a part): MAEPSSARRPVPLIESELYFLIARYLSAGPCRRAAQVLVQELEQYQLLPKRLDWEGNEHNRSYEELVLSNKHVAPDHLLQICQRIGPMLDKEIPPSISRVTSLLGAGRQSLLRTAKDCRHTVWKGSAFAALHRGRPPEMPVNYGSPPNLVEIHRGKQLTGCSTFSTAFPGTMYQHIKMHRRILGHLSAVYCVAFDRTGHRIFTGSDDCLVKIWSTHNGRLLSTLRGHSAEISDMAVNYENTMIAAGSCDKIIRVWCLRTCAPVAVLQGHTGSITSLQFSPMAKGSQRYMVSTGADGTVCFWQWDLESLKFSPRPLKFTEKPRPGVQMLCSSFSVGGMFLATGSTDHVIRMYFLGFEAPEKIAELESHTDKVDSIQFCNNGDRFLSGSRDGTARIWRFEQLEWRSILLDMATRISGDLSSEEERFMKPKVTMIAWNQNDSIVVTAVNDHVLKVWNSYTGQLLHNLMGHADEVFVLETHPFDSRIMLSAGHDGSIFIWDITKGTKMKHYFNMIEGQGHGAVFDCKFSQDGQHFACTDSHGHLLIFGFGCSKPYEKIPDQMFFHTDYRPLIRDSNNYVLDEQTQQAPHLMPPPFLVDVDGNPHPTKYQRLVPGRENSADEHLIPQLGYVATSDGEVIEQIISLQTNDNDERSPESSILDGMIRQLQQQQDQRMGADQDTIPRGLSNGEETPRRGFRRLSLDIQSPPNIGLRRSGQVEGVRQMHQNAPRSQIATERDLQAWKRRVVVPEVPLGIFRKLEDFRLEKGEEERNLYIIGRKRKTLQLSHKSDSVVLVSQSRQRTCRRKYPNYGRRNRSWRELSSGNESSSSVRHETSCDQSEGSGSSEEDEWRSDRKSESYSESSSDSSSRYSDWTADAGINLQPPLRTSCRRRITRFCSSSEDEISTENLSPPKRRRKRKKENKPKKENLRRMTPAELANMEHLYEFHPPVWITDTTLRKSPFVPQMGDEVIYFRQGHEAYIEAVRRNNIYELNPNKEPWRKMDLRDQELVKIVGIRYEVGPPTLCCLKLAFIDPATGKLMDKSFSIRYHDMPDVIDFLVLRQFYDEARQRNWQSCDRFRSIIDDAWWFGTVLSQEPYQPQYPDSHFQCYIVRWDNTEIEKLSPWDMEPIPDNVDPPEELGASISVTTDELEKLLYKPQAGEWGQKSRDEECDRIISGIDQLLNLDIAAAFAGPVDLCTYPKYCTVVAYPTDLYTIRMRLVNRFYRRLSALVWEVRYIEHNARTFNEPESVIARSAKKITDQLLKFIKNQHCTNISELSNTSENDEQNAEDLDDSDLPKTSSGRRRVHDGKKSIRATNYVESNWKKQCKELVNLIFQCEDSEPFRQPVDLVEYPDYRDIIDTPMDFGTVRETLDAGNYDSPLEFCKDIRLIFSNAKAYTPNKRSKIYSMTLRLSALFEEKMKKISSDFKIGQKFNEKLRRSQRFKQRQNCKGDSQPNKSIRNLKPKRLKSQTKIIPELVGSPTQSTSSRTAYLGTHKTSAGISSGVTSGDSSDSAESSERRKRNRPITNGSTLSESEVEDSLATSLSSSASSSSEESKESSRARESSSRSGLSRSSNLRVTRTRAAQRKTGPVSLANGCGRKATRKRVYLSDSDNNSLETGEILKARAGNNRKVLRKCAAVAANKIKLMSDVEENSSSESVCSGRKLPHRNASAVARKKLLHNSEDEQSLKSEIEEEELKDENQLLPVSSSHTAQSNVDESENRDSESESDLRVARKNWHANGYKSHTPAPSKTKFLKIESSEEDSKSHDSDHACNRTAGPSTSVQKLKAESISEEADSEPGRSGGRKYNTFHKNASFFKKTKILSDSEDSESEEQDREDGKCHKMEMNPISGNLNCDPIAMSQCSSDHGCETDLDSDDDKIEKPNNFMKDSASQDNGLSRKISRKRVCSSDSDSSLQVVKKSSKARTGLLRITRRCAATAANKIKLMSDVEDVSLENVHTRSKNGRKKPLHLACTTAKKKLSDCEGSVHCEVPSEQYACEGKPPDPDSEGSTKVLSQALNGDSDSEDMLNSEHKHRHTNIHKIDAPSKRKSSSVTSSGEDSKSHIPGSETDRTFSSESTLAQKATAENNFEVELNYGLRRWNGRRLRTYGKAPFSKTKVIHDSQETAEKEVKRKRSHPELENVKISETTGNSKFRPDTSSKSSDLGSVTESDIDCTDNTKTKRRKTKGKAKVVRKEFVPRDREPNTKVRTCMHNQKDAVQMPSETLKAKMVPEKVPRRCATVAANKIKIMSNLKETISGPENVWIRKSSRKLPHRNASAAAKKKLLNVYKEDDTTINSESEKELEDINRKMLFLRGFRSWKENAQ
Chain of Adenosine receptor A2b (P29275 whole entry): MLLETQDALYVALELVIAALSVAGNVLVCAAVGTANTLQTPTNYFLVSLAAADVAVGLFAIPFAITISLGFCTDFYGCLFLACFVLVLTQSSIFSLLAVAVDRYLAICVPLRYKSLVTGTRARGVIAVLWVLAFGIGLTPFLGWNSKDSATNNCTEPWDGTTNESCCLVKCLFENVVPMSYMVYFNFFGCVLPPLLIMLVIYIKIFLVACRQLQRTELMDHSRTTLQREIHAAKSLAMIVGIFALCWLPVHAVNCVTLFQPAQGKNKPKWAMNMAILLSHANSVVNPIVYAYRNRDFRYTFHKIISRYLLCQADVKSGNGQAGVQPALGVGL

## CCS(=O)(=O)Nc1ccc(Oc2ccc(F)cc2F)c(-c2cn(C)c(=O)c3[nH]ccc23)c1 [MIVEBRESIB]
[1]
  clearance: 5.5 mL/min/kg
[2]
  clearance: 2.33 mL/min/kg
[3]
  fAUC: 0.63 µM·h
[4]
  Kd: > 1000 nM
[5]
  CL/F: 83.8 mL/min
[6]
  Kd: > 1000 nM
[7]
  CLint scaled: 138 mL/min/kg
[8]
  Kd: > 1000 nM
[9]
  inhibition: 97%
[10]
  Kd: > 1000 nM
[11]
  fraction unbound at 4 h, 1 µM: 0.02
[12]
  half-life: 348 min
[13]
  CLint scaled: 58.3 mL/min/kg
[14]
  Kd: < 10 nM
[15]
  clearance: 8.33 mL/min/kg
[16]
  FaFg: 0.77
[17]
  CL free: 33 L/h/kg
[18]
  CLint scaled at 10 µM: < 25 mL/min/kg
[19]
  Kd: > 1000 nM
[20]
  half-life: 264 min
[21]
  CLint scaled: 51.7 mL/min/kg
[22]
  Kd: 87 nM
[23]
  Kd: > 1000 nM
[24]
  EC50: 13 nM
[25]
  Kd: > 1000 nM
[26]
  CLint scaled at 10 µM: 66.7 mL/min/kg
[27]
  Kd: > 1000 nM
[28]
  Ki: 2.2 nM
[29]
  bioavailability: 41%
[30]
  CLint scaled: 66.7 mL/min/kg
[31]
  half-life: 162 min
[32]
  Papp: 29 ×10⁻⁶ cm/s
[33]
  EC50: 20 nM
[34]
  CLint scaled: 35 mL/min/kg
[35]
  IC50: 2600 nM
[36]
  fAUC: 0.27 µM·h
[37]
  clearance: 27 L/h/kg
[38]
  bioavailability: 33%
